# Source: PubChem
# MPTP block: blocks calcium-induced mitochondrial swelling. isolated mouse mitochondria, Ca2+ swelling absorbance, 30 min. actives 1.4% (n = 360,000). inhibition, % at 10 µM. AID 602449;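 active = inhibition of 50% or more, scaled per plate between neutral and stimulator controls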;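 note: 0% = DMSO wells given calcium and 100% = 1 mM EGTA wells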
# GPR7 antag: human neuropeptides B/W receptor 1 antagonism. P48145. GPR7-expressing cells, fluorescence antagonist assay. inhibition, % at 4.4 µM. actives 1.1% (n = 290,000); in the data active = inhibition above about 16%, passing the limit was not always enough;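 note: cells stimulated with the agonist NPW; 0% = agonist with vehicle and 100% = vehicle without agonist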
# Target sequence (P48145 whole entry, looked up): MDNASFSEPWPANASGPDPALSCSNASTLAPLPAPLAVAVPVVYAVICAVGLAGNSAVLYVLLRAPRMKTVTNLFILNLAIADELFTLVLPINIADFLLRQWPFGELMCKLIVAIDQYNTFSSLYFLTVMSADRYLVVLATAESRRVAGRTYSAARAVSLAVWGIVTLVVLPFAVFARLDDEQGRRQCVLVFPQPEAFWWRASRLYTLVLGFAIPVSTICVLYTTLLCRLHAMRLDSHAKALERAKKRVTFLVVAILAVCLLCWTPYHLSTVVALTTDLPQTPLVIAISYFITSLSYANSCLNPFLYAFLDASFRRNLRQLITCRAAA
# OX1R antag-1: antagonists of human orexin 1 receptor (OX1R); O43613; OX1R-expressing cells, FRET antagonist read-out; inhibition, % at 6.6 µM; actives 1.8% (n = 330,000); AID 485270; in the data active = inhibition mostly above about 38%, no sharp cut-off; inactive = mostly below about 40%;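 note: 0% = agonist challenge alone and 100% = reference antagonist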
# CHO parental Ca: counter-screen: ATP calcium response change in parental CHO cells; parental CHO-K1, ATP-induced calcium, Fluo-8 fluorescence; inhibition, % at 5.6 µM; actives 0.63% (n = 330,000);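 active = inhibition above that plate's mean sample inhibition plus 3 SD, cut at about 26% in these data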;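 note: 0% = ATP-challenged DMSO wells and 100% = DMSO wells without ATP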
#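 Material: parental CHO cells / Compound: single nominal dose of 5.6 µM per compound / Signal: Fluo-8 fluorescence / Replicates: singlicate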
# OX1R antag-2: blocks the human orexin 1 receptor; CHO/OX1R cells, Fluo-8 calcium fluorescence, orexin A; inhibition, % at 5 µM; actives 0.43% (n = 330,000);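 active = inhibition above its plate's threshold, mean inhibition of all tested compounds on the plate plus 3 SD, cut at about 37% in these data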;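 note: 0% = orexin A challenge wells and 100% = SB-334867-A antagonist wells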
# GPR7 antag cf: confirmation of human GPR7 antagonists; AID 1952; GPR7-expressing cells, calcium fluorescence antagonist mode; shares compounds with GPR7 antag; inhibition, % at 4.4 µM; actives 52% (n = 2,400); in the data active = inhibition above about 24%;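 note: stimulated with the GPR7 agonist NPW; 0% = agonist plus vehicle and 100% = vehicle alone without agonist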
# MCHR1 antagonist: MCHR1 (human) antagonism in GPR7 counter-screen. MCHR1-expressing cells, fluorescence antagonist assay. inhibition, % at 4.4 µM. shares compounds with GPR7 antag. actives 62% (n = 2,400); in the data active = inhibition above about 22%;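 note: 0% = vehicle with agonist and 100% = vehicle without agonist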
# * hit, by the source's call; . = not tested or not shown. The list is not random: actives were taken first. Their share in the collection is about 3.8%.
SMILES,MPTP block,GPR7 antag,OX1R antag-1,CHO parental Ca,OX1R antag-2,GPR7 antag cf,MCHR1 antagonist
NS(=O)(=O)c1ccc(CCN=C(NS(=O)(=O)c2cccs2)c2ccccc2)cc1,1,-9,16,4,-7,.,.
COc1cccc(CN2CCC(N(CCc3ccccc3)Cc3ccccc3)CC2)c1OC,4,23*,5,-19,-33,35*,40*
COC(=O)C[C@H]1C=C[C@@H](NC(=O)NC2CCCCC2)[C@@H](CO)O1,0,.,.,.,.,.,.
CCCCCCn1c2c(c(=N)c3c1CCC3)CCC2,4,37*,11,5,-9,42*,46*
Cc1nc(NC(C)c2ccccc2)c2c3c(sc2n1)CCC3 (configuration not stated),9,27*,12,-15,-34,28*,29*
COc1ccc([N+](=O)[O-])cc1C(=O)NCCOc1ccc(Cl)cc1,2,48*,23,8,-33,42*,47*
Cc1cnc(CNC(=O)c2ccc3oc(Cc4ccc(Cl)cc4)nc3c2)cn1,1,23*,12,-2,2,23,20
Cc1cc2nc(N3CCN(C(=O)c4ccco4)CC3)sc2cc1C,-1,.,7,-3,-10,.,.
N#CC(C#N)=Cc1cnc(N2CCN(c3ccccc3)CC2)s1,1,41*,18,-8,-22,12,42*
CN(C)c1ccc(/C=C(\C#N)c2ccccn2)cc1,0,30*,24,-10,-18,9,47*
Cc1ccc(C(=O)NC2CCCc3ccccc32)cc1[N+](=O)[O-] (configuration not stated),0,34*,12,-23,-26,25*,55*
CCOc1ccccc1CN1CCN(CC2=Cc3cc(OC)ccc3OC2)CC1CCO (configuration not stated),8,31*,13,-22,-31,1,3
Cc1nn(Cc2ccc(F)cc2)c(C)c1NC(=O)c1cnn2c1NC(c1ccccc1)CC2C(F)(F)F (configuration not stated),-2,23*,5,9,-6,18,11
COC(=O)C1=C(C)N(C2CCCCC2)C(=O)/C1=C\c1cccs1,2,-16,15,-31,-37,.,.
O=C(Nc1ccc2c(c1)CCCN2C(=O)c1cccs1)c1c(F)cccc1Cl,2,26*,14,-8,-18,16,41*
CCOC(=O)C1(CC2CCCCO2)CCN(C2CCSCC2)CC1 (configuration not stated),1,25*,5,-11,-25,37*,23*
O=C(Nc1ccc(Cl)c(Cl)c1)c1ccc2c(c1)OCO2,5,27*,21,-7,-9,13,32*
Cn1cc(S(=O)(=O)Oc2ccccc2)c(=O)n(C)c1=O,-5,-14,9,15,-5,.,.
COC(=O)C1=C(C)N=C2SC(C#N)=C(N)N2C1c1cc(OC)c(OC)c(OC)c1 (configuration not stated),-2,28*,16,-12,-26,-4,-5
CC1(c2ccc(OC(F)F)cc2)NC(=O)N(CC(=O)Nc2ccccc2)C1=O (configuration not stated),2,89*,1,49*,52*,85*,84*
CCCc1cc(=O)[nH]c(SCC(=O)Nc2ccc([N+](=O)[O-])cc2C#N)n1,3,-10,9,-16,-8,.,.
Cc1occc(=O)c1OCc1ccc(Cl)cc1Cl,0,-9,1,-10,-10,.,.
NS(=O)(=O)c1ccc(NC(=O)COC(=O)CCCN2C(=O)c3cccc4cccc(c34)C2=O)cc1,-1,.,15,-10,-13,.,.
Cc1cc(C)c(S(=O)(=O)NCC2CCC(C(=O)NCCCN3CCOCC3)CC2)c(C)c1 (configuration not stated),-2,22*,.,.,.,12,7
O=C(Nc1ccc(N2CCN(c3ncccc3C(F)(F)F)CC2)nc1)c1cccs1,29,21*,22,17,8,35*,81*
COc1ccc(-c2nc(CS(=O)CC(=O)NCCc3ccc(OC)c(OC)c3)c(C)o2)cc1 (configuration not stated),0,-11,9,-2,-22,.,.
